Measurements from the array DNA melting data of Ke et al. (doi:10.1101/2024.01.08.574731).

Experiments:
[1] = melting temperature; fluorescence melt of hairpins on a sequencing array, two-state fit, raised by 9.35 °C to match UV melts; settings: sodium 0.088 M
In short: (§1)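 Library hairpins on a sequenced MiSeq flow cell carried annealed Cy3 and quencher oligos, and their Cy3 fluorescence was imaged in 50 mM Na-HEPES pH 8.0 with 25 mM NaCl, in 2.5 °C steps up to 60 °C. Signals were normalised to Cy3 before quenching and to control constructs. Melting temperature and folding enthalpy were obtained from bootstrapped two-state fits, combined by inverse-variance weighting across four replicates, and the fitted temperatures were then raised by 9.35 °C to match UV melts.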

[2] = folding enthalpy; higher = less favourable; fluorescence melt of hairpins on a sequencing array, two-state fit; settings: sodium 0.088 M
In short: as §1

Sequence	Tm [1] [°C]	folding enthalpy [2] [kcal/mol]
GCTATCGGAAACGATGGC ((.((((....)))).))	52.9	-47.6
GCTATGCGAAAGCAGGGC ((..(((....)))..))	54.8	-22.2
GCTATGCGAAAGCATTGC ((.((((....)))).))	60.3	-30.2
GCTATGCGAAAGCCTGGC ((.(.((....)).).))	36.9	-18.8
GCTATGCGAAAGCTGAGC (((..((....))..)))	47.4	-21.9
GCTATTCGAAAGAAAAGC (((.(((....))).)))	39.1	-27.9
GCTATTGGAAACAATAGC (((((((....)))))))	56	-47.7
GCTATTGGAAACAGTAGC ((((.((....)).))))	42.9	-30
GCTCAAACGAAAGTTAGC (((..(((....))))))	29.4	-22.6
GCTCAACGAAAGTTAAGC (((.(((....))).)))	42	-26.4
GCTCAAGAAATTGAGC ((((((....))))))	55.3	-34.1
GCTCAAGGAAACTCGAGC ((((.((....)).))))	38.3	-30.5
GCTCAATCGAAAGATAGC (((..(((....))))))	31.9	-11.6
GCTCACCCGAAAGGGAGC (((..(((....))))))	50.2	-19.4
GCTCACCGAAAGGTAAGC (((.(((....))).)))	48.6	-29.1
GCTCACGAAAGTGACAGC ((((((....)))..)))	43.2	-14.8
GCTCACGAAAGTGTCAGC ((((((....)))..)))	37.4	-17.4
GCTCACGAAAGTGTGAGC ((((((....)))..)))	55.8	-34
GCTCACGCGAAAGCGAGC (((..(((....))))))	47.8	-15.1
GCTCACGGAAACGCGAGC ((((.((....)).))))	53.4	-51.9
GCTCACTCGAAAGAGAGC (((..(((....))))))	41.6	-25.1
GCTCAGCGAAAGCGAAGC (((..((....))..)))	43.3	-18.5
GCTCAGCGAAAGCGGGGC ((.(.((....)).).))	59.9	-25.5

Sequence	Tm [1] [°C]	folding enthalpy [2] [kcal/mol]
GCTCAGCGAAAGCGTAGC (((..((....))..)))	49.7	-18.1
GCTCAGCGAAAGCTAAGC (((.(((....))).)))	46.7	-40.3
GCTCAGCGAAAGCTACGC ((..(((....)))..))	35	-11.4
GCTCAGCGAAAGCTATGC ((..(((....)))..))	36.4	-12.6
GCTCAGGGAAACCCGAGC ((((.((....)).))))	51.3	-35.8
GCTCAGGGAAACTTGGGC ((.((.(....).)).))	35.3	-20.6
GCTCAGTCGAAAGACAGC (((..(((....))))))	37.3	-15.3
GCTCATCGAAAGATAAGC (((.(((....))).)))	39.6	-23.8
GCTCATGCGAAAGCAAGC (((..(((....))))))	35	-10.8
GCTCATGGAAACATAAGC (((.(((....))).)))	32	-18.2
GCTCCAGGAAACTGGAAC (.(((((....))))).)	38.3	-18.7
GCTCCCCGAAAGGGAAGC (((.(((....))).)))	56.5	-34
GCTCCCCGAAAGGGTAGC (((.(((....))).)))	54	-21.7
GCTCCCGAAAGGGCAGC ((((((....))).)))	55.2	-30.2
GCTCCCGAAAGGGGCAGC ((((((....)))..)))	49.8	-12.5
GCTCCCGAAAGGGGGAGC ((((((....)))..)))	64.5	-23.8
GCTCCCGAAAGGGTAGC ((((((....))).)))	54.4	-32.2
GCTCCCGAAAGGGTCAGC ((((((....)))..)))	41	-13.5
GCTCCCTCGAAAGAGAGC (((..(((....))))))	35.6	-19.5
GCTCCGCGAAAGCAGAGC ((((.((....)).))))	64	-31.6
GCTCCGCGAAAGCAGTGC ((.(.((....)).).))	41.4	-12.5
GCTCCGCGAAAGCCGAGC ((((.((....)).))))	58.4	-34.5
GCTCCGCGAAAGCGCCGC ((..(((....)))..))	28.9	-6.58

Sequence	Tm [1] [°C]	folding enthalpy [2] [kcal/mol]
GCTCCGCGAAAGCGCGGC ((..(((....)))..))	44.8	-11.9
GCTCCGCGAAAGCTAAGC (((..((....))..)))	30.7	-9.02
GCTCCGGGAAACCGGAAC (.(((((....))))).)	43.2	-12.4
GCTCCTCGAAAGAGTAGC (((.(((....))).)))	45.5	-32.1
GCTCCTGGAAACAGGAAC (.(((((....))))).)	36.6	-19.3
GCTCGAGGAAACCCGAGC (((((.(....).)))))	54.3	-30.9
GCTCGAGGAAACTCGAAC (.(((((....))))).)	40.9	-18.1
GCTCGCCGAAAGGCCAGC (((.(((....))).)))	50.5	-18.1
GCTCGCGAAAGCGCTAGC ((((((....)))..)))	42.6	-11.9
GCTCGGCGAAAGCAAAGC (((..((....))..)))	37.8	-16.4
GCTCGGCGAAAGCAGTGC ((.(.((....)).).))	60.6	-11.7
GCTCGGCGAAAGCCAAGC (((.(((....))).)))	52.4	-35.8
GCTCGGCGAAAGCCTAGC (((.(((....))).)))	52.8	-40.8
GCTCGGCGAAAGCCTGGC ((..(((....)))..))	53.8	-12.7
GCTCGGGGAAACCCAAGC (((.(((....))).)))	45.3	-17.8
GCTCGGGGAAACCCGGGC ((.((((....)))).))	59.2	-34.6
GCTCGGGGAAACCTGGGC ((.(.((....)).).))	45.9	-18.5
GCTCGTACGAAAGTAAGC (((..(((....))))))	39.3	-4.48
GCTCGTCGAAAGACCAGC (((.(((....))).)))	45.1	-15.2
GCTCGTGGAAACACGAAC (.(((((....))))).)	45.2	-14.6
GCTCTAACGAAAGTTAGC (((..(((....))))))	33.8	-13.7
GCTCTAGGAAACCAGAGC (((((.(....).)))))	44	-31.4
